# How the values were obtained:
# LTR-IV G4 [1] = assay: ESI-MS competition assay; format: binding, HIV-1; conditions: 2-fold molar excess of compound
# Procedure, shortened: (§1)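 G4 oligonucleotides heat-denatured and folded overnight at room temperature in 10 mM KCl, 150 mM trimethylammonium acetate pH 6.8. Equimolar pairs of G4s incubated overnight at 4 °C with 2-fold excess test compound, then injected via HPLC into ESI-MS. Binding affinity = bound/(free + bound) ×100, from reconstructed-ion chromatogram areas. Bound includes one or two ligands; free includes K+ adducts.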
# c-kit2 G4 = assay: ESI-MS competition assay; format: binding; conditions: 2-fold molar excess of compound
# Procedure, shortened: as §1
# hTel G4 [2] = assay: Circular dichroism; format: binding, human; conditions: 4:1 c-exNDI:DNA ratio, label-free oligonucleotide
# Procedure, shortened: (§2)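 Unlabelled oligonucleotide, final 4 μM, in 10 mM lithium cacodylate pH 7.4 with 100 mM KCl, annealed at 95 °C for 5 min, then cooled gradually to room temperature. Test compound added to a final 16 μM. CD spectra taken at 230–320 nm (5 mm cell, average of 2 scans, buffer-corrected) while heating 20–95 °C at 5 °C/min. Tm calculated by van't Hoff two-state fit.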
# [3] = tested on: M4 + 5 mutant LTR promoter (non-G4-forming); assay: Luciferase reporter assay in 293T cells; format: cell-based, HIV-1; conditions: increasing amounts of 2, 24 h
# Procedure, shortened: (§3)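 HEK293T cells, 9 ×10^4 per well, transfected 24 h after seeding with 100 ng of a promoterless Luc2 vector carrying the wt or M4+5 (G4-abolishing double point mutant) HIV-1 LTR. Test compound added 1 h after transfection at various concentrations for 24 h. Luciferase activity measured. Cells lysed in RIPA, and signals normalized to total protein (BCA).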
# HIV-1 LTR promoter = assay: LTR-EGFP reporter assay in HeLa-Tat-III/LTR/d1EGFP cells; format: cell-based; conditions: noncytotoxic concentrations of 2 (62.5–250 nM), 48 h, FACS
# hTel G4 [4] = assay: ESI-MS competition assay; format: binding, human; conditions: 2-fold molar excess of compound
# Procedure, shortened: as §1
# LTR-III G4 [5] = assay: ESI-MS competition assay; format: binding, HIV-1; conditions: 2-fold molar excess of compound
# Procedure, shortened: as §1
# HIV-1 NL4-3 strain [6] = assay: Antiviral assay in HIV-1 infected TZM-bl cells; format: cell-based; conditions: for SI HIV-1 strain NL4-3: CC50 value/IC50 value
# Procedure, shortened: (§4)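 TZM-bl cells (HeLa expressing CD4 and CCR5, with LTR-driven luciferase and β-galactosidase) were seeded at 1 ×10^4 cells/well in DMEM/10% FBS and left to adhere overnight. Cells were infected with HIV-1 NL4-3 or BaL at MOI 0.5, treated with serial dilutions of test compound, and incubated at 37 °C for 48 h. IC50 was taken as 50% inhibition of LTR-luciferase signal. CC50 came from parallel MTT on mock-infected cells. SI = CC50/IC50.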
# LTR-IV G4 [7] = assay: FRET melting assay; format: binding, HIV-1
# Procedure, shortened: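 Oligonucleotide labelled with FAM at the 5′ end and TAMRA at the 3′ end, 0.25 μM, folded in lithium cacodylate buffer with 100 mM potassium, plus equimolar test compound. After equilibration at 4 °C, FAM emission was followed from 30 to 95 °C at 1 °C/min. Profiles were normalized, and Tm was the temperature at 0.5 normalized fluorescence.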
# LTR-IV G4 [8] = assay: SPR analysis; set-up: species or system HIV-1; conditions: read-out: KD LTR-IV G4 (SPR); 25 °C, HEPES-KCl buffer, 1:1 binding model
# Procedure, shortened: (§5)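 5′-biotinylated oligonucleotides folded (95 °C for 5 min, cooled to room temperature), diluted to 30 nM and captured on a streptavidin chip to about 500 RU, with an empty reference cell. Running buffer was 0.01 M HEPES pH 7.4, 0.2 M KCl, 3 mM EDTA. Test compound run at 25–200 nM, 30 μL/min, with 280 s contact and 360 s dissociation. Surface regenerated with 10 mM glycine pH 2.0. Sensorgrams buffer-corrected and fitted to a 1:1 model. At least two independent runs, χ2 below 0.2.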
# c-myc G4 = assay: ESI-MS competition assay; format: binding; conditions: 2-fold molar excess of compound
# Procedure, shortened: as §1
# wt LTR promoter = assay: Luciferase reporter assay in 293T cells; format: cell-based, HIV-1; conditions: increasing amounts of 2, 24 h
# Procedure, shortened: as §3
# LTR-III G4 [9] = assay: SPR analysis; set-up: species or system HIV-1; conditions: read-out: KD LTR-III G4 (SPR); 25 °C, HEPES-KCl buffer, 1:1 binding model
# Procedure, shortened: as §5
# Cytotoxicity assay = format: cell-based; conditions: human, uninfected (mock-infected) TZM-bl cells
# Procedure, shortened: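 Run in parallel with the antiviral assay, under the same conditions but on uninfected TZM-bl cells (1 ×10^4 cells/well, seeded overnight, test compound in serial dilution, 37 °C, 48 h). Viability was read by MTT absorbance. CC50 was the concentration that reduced absorbance of mock-infected cells by 50%.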
# HIV-1 NL4-3 = assay: HIV-1 entry assay; format: cell-based; conditions: TZM-bl cells, virus production at 31 h pi; 2 50–100 nM, AZT 0.5 μg/mL, DS 100 μg/mL
# Procedure, shortened: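 TZM-bl cells (HeLa stably expressing CD4, CCR5 and HIV-1 LTR-driven luciferase) were grown in DMEM/10% FBS. Cells were seeded at 1 × 10^4 per well and allowed to adhere overnight, then infected with HIV-1 NL4-3 at MOI 0.5 and kept at 37 °C. Test compound or reference agents were added at 0, 1 or 2 h pi. At 31 h cells were PBS-washed and virus production was read as LTR-luciferase RLU.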
# [10] = tested on: LTR-III, LTR-IV, and hTel templates; assay: Taq polymerase stop assay; format: biochemical; conditions: 2 at 3.1–25.0 nM, K+ 100 mM
# Procedure, shortened: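 A 5′-end-labelled primer was annealed to each template in lithium cacodylate buffer, with or without 100 mM KCl, by heating to 95 °C for 5 min and cooling gradually to room temperature so the templates folded into G4. A template unable to form G4 served as a control. Taq extension was run with or without test compound, and polymerase stop regions were read from the products.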
# HIV-1 BaL strain = assay: Antiviral assay in HIV-1 infected TZM-bl cells; format: cell-based
# Procedure, shortened: as §4
# hTel G4 [11] = assay: SPR analysis; set-up: species or system human; conditions: read-out: KD hTel G4 (SPR); 25 °C, HEPES-KCl buffer, 1:1 binding model
# Procedure, shortened: as §5
# LTR-III G4 [12] = assay: Circular dichroism; format: binding, HIV-1; conditions: 4:1 c-exNDI:DNA ratio, label-free oligonucleotide
# Procedure, shortened: as §2
# LTR-IV G4 [13] = assay: Circular dichroism; format: binding, HIV-1; conditions: 4:1 c-exNDI:DNA ratio, label-free oligonucleotide
# Procedure, shortened: as §2
# HIV-1 NL4-3 strain [14] = conditions: previous work ref 27, 30; cited from earlier work
# TZM-bl cells = conditions: values previously reported ref 27; cited from earlier work
compound,measurement,setting,value
CN(C)CCCn1c(=O)c2ccc3c(=O)n(CCCN(C)C)c(=O)c4c5[nH]c6ccccc6[nH]c5c(c1=O)c2c34 [Compound 2],binding affinity LTR-IV,LTR-IV G4 [1]; competing G4s LTR-III/LTR-IV,25
same,binding affinity LTR-IV,LTR-IV G4 [1]; competing G4s LTR-IV/hTel,52
same,binding affinity LTR-IV,LTR-IV G4 [1]; competing G4s LTR-IV/kit,25
same,binding affinity LTR-IV,LTR-IV G4 [1]; competing G4s LTR-IV/myc,25
same,binding affinity cell G4 (kit),c-kit2 G4; competing G4s LTR-III/kit,12
same,binding affinity cell G4 (kit),c-kit2 G4; competing G4s LTR-IV/kit,9
same,stabilization of hTel G4 by CD,hTel G4 [2],19.9 °C
same,effect on non-G4-forming mutant LTR (M4 + 5) luciferase activity,[3],no effect
same,inhibition of mean EGFP levels (LTR promoter activity),HIV-1 LTR promoter,up to 60%
same,binding affinity cell G4 (hTel),hTel G4 [4]; competing G4s LTR-III/hTel,10
same,binding affinity cell G4 (hTel),hTel G4 [4]; competing G4s LTR-IV/hTel,25
same,binding affinity LTR-III,LTR-III G4 [5]; competing G4s LTR-III/LTR-IV,71
same,binding affinity LTR-III,LTR-III G4 [5]; competing G4s LTR-III/kit,33
same,binding affinity LTR-III,LTR-III G4 [5]; competing G4s LTR-III/myc,39
same,SI HIV-1 strain NL4-3,HIV-1 NL4-3 strain [6],40
same,IC50,"HIV-1 NL4-3 strain [6]; read-out: IC50 HIV-1 strain NL4-3, MOI 0.5, 48 h, LTR-luciferase signal",13.2 ± 0.1 nM
same,"stabilization (ΔTm, FRET) at 4-fold c-exNDI:DNA molar ratio","LTR-IV G4 [7]; 4-fold c-exNDI:DNA molar ratio, 25 °C is the maximum increase measurable, data not shown",above 25 °C
same,difference in stabilization of LTR-IV G4s vs hTel G4,"LTR-IV G4 [7]; FRET, equimolar amounts",≥ 6 °C
same,Kd,LTR-IV G4 [8],6.1 nM
same,binding affinity cell G4 (myc),c-myc G4; competing G4s LTR-III/myc,45
same,binding affinity cell G4 (myc),c-myc G4; competing G4s LTR-IV/myc,44
same,inhibition of wt LTR luciferase activity,wt LTR promoter,up to 65%
same,Kd,LTR-III G4 [9],3.2 nM
same,CC50,Cytotoxicity assay,532 ± 11.7 nM
same,"antiviral activity as a function of time of addition (0, 1, 2 h pi)",HIV-1 NL4-3,No significant difference in the activity of the compound was observed at the tested times
same,Taq polymerase stop site,[10],intense stop site at the most 3′ G tract in each G4-forming template
same,SI HIV-1 strain BaL,HIV-1 BaL strain; CC50 value/IC50 value,14
same,IC50,"HIV-1 BaL strain; read-out: IC50 HIV-1 strain BaL, MOI 0.5, 48 h, LTR-luciferase signal",36.2 ± 4.3 nM
same,Kd,hTel G4 [11],13.1 nM
same,stabilization of LTR-III G4 by CD,LTR-III G4 [12],higher than 27 °C
same,stabilization of LTR-IV G4 by CD,LTR-IV G4 [13],higher than 27 °C
"CN(C)c1ccc(Nc2c3ccc(NC(=O)CCN4CCCC4)cc3nc3cc(NC(=O)CCN4CCCC4)ccc23)cc1.Cl.Cl.Cl [Compound 1, BRACO-19]",IC50 (virus production in infected cells),HIV-1 NL4-3 strain [14],low μM range
same,average selectivity index (SI),HIV-1 NL4-3 strain [14],12
same,CC50,TZM-bl cells,> 12000 nM
same,SI HIV-1 strain NL4-3,HIV-1 NL4-3 strain [6],>3.5
